Test results: ChEMBL document CHEMBL5236623, “Designing Selective Drug-like Molecular Glues for the Glucocorticoid Receptor/14-3-3 Protein-Protein Interaction” (J Med Chem, 2022)
Activity calls are given as the source filed them. No cut-off for these calls is given here.

What was measured:
Homo sapiens [1] = species: Homo sapiens; assay: (§1) Stabilization of fluorescently-labeled human GR_pT524 peptide/human 14-3-3 zeta expressed in Escherichia coli BL21 (DE3)STAR competent cells protein-protein interaction assessed as increase in FP signal of 14-3-3/phosphopeptide complex at […] incubated for 1 hr by Fluorescence polarization assay
Homo sapiens [2] = species: Homo sapiens; assay: (§2) Stabilization of fluorescently-labeled human ER_pT594 peptide/human 14-3-3 zeta expressed in Escherichia coli BL21 (DE3)STAR competent cells protein-protein interaction assessed as increase in FP signal of 14-3-3/phosphopeptide complex at […] incubated for 1 hr by Fluorescence polarization assay
Homo sapiens [3] = species: Homo sapiens; assay: Stabilization of fluorescently-labeled human GR_pT524 peptide/human 14-3-3 zeta expressed in Escherichia coli BL21 (DE3)STAR competent cells protein-protein interaction assessed as increase in FP signal of 14-3-3/phosphopeptide complex incubated for 1 hr by Fluorescence polarization assay
In short: (§3)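 14-3-3ζ/phosphopeptide fluorescence polarization assay run as a concentration-response. EC1.2 is the compound concentration (μM) giving a 20% rise in FP signal of the 14-3-3/phosphopeptide complex, read from the curve. Triplicate, three independent experiments, errors as standard deviation.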

[4] = target: T1, Glucocorticoid receptor (Homo sapiens) (UniProt P04150); assay: Displacement of [3H]dexamethasone from human glucocorticoid receptor by scintillation based radioligand binding assay
T1 sequence (whole entry): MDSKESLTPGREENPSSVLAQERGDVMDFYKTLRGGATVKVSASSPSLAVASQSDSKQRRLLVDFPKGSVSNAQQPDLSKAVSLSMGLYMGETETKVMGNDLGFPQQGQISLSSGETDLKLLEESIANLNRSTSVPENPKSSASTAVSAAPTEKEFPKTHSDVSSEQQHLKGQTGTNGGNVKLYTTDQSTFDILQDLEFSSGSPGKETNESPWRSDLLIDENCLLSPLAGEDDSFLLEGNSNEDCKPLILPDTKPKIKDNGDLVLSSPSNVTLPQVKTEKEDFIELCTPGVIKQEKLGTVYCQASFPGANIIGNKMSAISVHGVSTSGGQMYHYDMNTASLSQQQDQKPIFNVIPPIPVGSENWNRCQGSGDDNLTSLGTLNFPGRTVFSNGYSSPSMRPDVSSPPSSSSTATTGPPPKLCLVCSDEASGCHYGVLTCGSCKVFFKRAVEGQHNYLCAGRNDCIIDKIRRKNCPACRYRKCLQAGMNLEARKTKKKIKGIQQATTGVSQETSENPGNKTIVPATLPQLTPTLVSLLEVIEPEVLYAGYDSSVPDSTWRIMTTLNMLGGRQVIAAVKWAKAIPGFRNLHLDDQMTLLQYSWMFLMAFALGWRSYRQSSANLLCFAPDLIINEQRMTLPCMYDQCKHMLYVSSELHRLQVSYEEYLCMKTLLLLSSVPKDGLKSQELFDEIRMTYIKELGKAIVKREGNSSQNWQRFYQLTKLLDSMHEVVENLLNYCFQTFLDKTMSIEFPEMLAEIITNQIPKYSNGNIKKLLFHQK

Homo sapiens [5] = species: Homo sapiens; assay: Stabilization of fluorescently-labeled human ER_pT594 peptide/human 14-3-3 zeta expressed in Escherichia coli BL21 (DE3)STAR competent cells protein-protein interaction assessed as increase in FP signal of 14-3-3/phosphopeptide complex incubated for 1 hr by Fluorescence polarization assay; in short: as §3
Homo sapiens [6] = species: Homo sapiens; assay: as §2, with “assessed as fold increase in” for “assessed as increase in”, “polarization assay relative to DMSO” for “polarization assay”
Homo sapiens [7] = species: Homo sapiens; assay: as §1, with “assessed as fold increase in” for “assessed as increase in”, “polarization assay relative to DMSO” for “polarization assay”
[8] = Apparent permeability across apical to basolateral side in human Caco-2 cells at 10 uM incubated for 2 hrs; type: ADME, cell-based; details: caco-2, 2 h
Homo sapiens [9] = species: Homo sapiens; assay: Stabilization of human GR_pT524 peptide/6His-tagged human 14-3-3 zeta protein-protein interaction at 1 mM by surface plasmon resonance analysis
Homo sapiens [10] = species: Homo sapiens; assay: Selectivity index, ratio of EC20 for stabilization of fluorescently-labeled human GR_pT524 peptide/human 14-3-3 zeta expressed in Escherichia coli BL21 (DE3)STAR competent cells protein-protein interaction to EC20 for stabilization of fluorescently-labeled human ER_pT594 peptide/human 14-3-3 zeta expressed in Escherichia coli BL21 (DE3)STAR competent cells protein-protein interaction

Row | SMILES | Activity (Homo sapiens [2]) | EC20 (Homo sapiens [3]) [µM] | EC20 (Homo sapiens [5]) [µM] | fold change (FC) (Homo sapiens [6]) | fold change (FC) (Homo sapiens [7]) | other results
1 | O=C(C1=C(O)C(=O)N(c2ccc(O)c(C(=O)O)c2)C1c1ccccc1)c1ccccc1 (stereo not drawn) | inactive | – | – | – | – | Activity (Homo sapiens [1]): inactive
2 | O=C(C1=C(O)C(=O)N(c2ccc(O)c(C(=O)O)c2)C1c1ccc([N+](=O)[O-])cc1)c1ccc(Cl)cc1 (racemic) | – | 42 | – | – | – | Activity [4]: inactive
3 | O=C(O)c1cc(N2C(=O)C(O)=C(Cc3ccccc3)C2c2ccc([N+](=O)[O-])cc2)ccc1O (stereo not drawn) | – | 82 | 175 | 1.2 | 1.3 | –
4 | O=C(C1=C(O)C(=O)N(c2ccccc2O)C1c1ccc([N+](=O)[O-])cc1)c1ccccc1 (stereo not drawn) | – | – | 75 | 1.4 | – | Activity (Homo sapiens [1]): inactive; Papp [8]: 0.25 10^-6 cm/s
5 | O=C(O)c1cc(N2C(=O)C(O)=C(C(=O)c3ccccc3Cl)C2c2ccc([N+](=O)[O-])cc2)ccc1O (stereo not drawn) | – | 96 | 73 | 1.4 | 1.2 | –
6 | O=C(C1=C(O)C(=O)N(c2ccc(O)c(C(=O)O)c2)[C@@H]1c1ccc([N+](=O)[O-])cc1)c1ccc(Cl)cc1 | – | 30 | – | – | – | –
7 | C=CC(C)(C)OC[C@H]1O[C@H](O[C@@H]2C3=C([C@H](C)COC(C)=O)C[C@H](O)[C@]3(C)/C=C3/[C@@H](COC)CC[C@H]3[C@@H](C)[C@H]2O)[C@H](O)[C@@H](O)[C@@H]1O | – | – | – | – | – | Activity (Homo sapiens [3]): inactive; Activity (Homo sapiens [9]): inactive
8 | O=C(C1=C(O)C(=O)N(c2ccc(O)cc2)C1c1ccc([N+](=O)[O-])cc1)c1ccccc1 (stereo not drawn) | – | – | 87 | 1.6 | – | Activity (Homo sapiens [1]): inactive; Papp [8]: 0.13 10^-6 cm/s
9 | Nc1ccc(C2C(C(=O)c3ccccc3)=C(O)C(=O)N2c2ccc(O)c(C(=O)O)c2)cc1 (stereo not drawn) | inactive | – | – | – | – | Activity (Homo sapiens [1]): inactive
10 | O=C(C1=C(O)C(=O)N(c2ccc(O)c(C(=O)O)c2)C1c1ccc([N+](=O)[O-])cc1)c1cccc(OC(F)F)c1 (stereo not drawn) | inactive | – | – | – | – | Activity (Homo sapiens [1]): inactive
11 | O=C(C1=C(O)C(=O)N(c2ccc(O)c(C(=O)O)c2)C1c1ccc([N+](=O)[O-])cc1)c1ccccc1 (stereo not drawn) | – | 63 | 28 | 1.9 | 1.4 | Ratio (Homo sapiens [10]): 2; Papp [8]: 0.047 10^-6 cm/s
12 | O=C(C1=C(O)C(=O)N(c2ccc(O)c(C(=O)O)c2)[C@H]1c1ccc([N+](=O)[O-])cc1)c1ccccc1 | inactive | 162 | – | – | 1.2 | –
13 | O=C(O)c1cc(N2C(=O)C(O)=C(c3ccccc3)C2c2ccc([N+](=O)[O-])cc2)ccc1O (single isomer, unassigned; (+)) | inactive | – | – | – | – | –
14 | O=C(O)c1cc(N2C(=O)C(O)=C(c3ccccc3)C2c2ccc([N+](=O)[O-])cc2)ccc1O (single isomer, unassigned; (-)) | inactive | 40 | – | – | 1.5 | –
15 | O=C(C1=C(O)C(=O)N(c2ccc(O)c(C(=O)O)c2)C1c1ccc2c(c1)COC2=O)c1ccccc1 (stereo not drawn) | – | 150 | 63 | 1.6 | 1.2 | –
16 | O=C(C1=C(O)C(=O)N(c2ccc(O)c(C(=O)O)c2)[C@H]1c1ccc([N+](=O)[O-])cc1)c1ccc(Cl)cc1 | inactive | 126 | – | – | – | –
17 | O=C(C1=C(O)C(=O)N(c2ccc(O)c(C(=O)O)c2)[C@@H]1c1ccc([N+](=O)[O-])cc1)c1ccccc1 | – | 32 | 15 | 2.3 | 1.6 | –
18 | O=C(O)c1cc(N2C(=O)C(O)=C(c3ccccc3)C2c2ccc([N+](=O)[O-])cc2)ccc1O (racemic) | inactive | 45 | – | – | 1.4 | –
